Calls of active or inactive are those of the source. The calls are words filed in the database; no cut-off is given here.
Legend:
[1] = test system: HepG2; assay: Growth inhibition of human HepG2 cells incubated for 3 days by MTT assay; conditions: HepG2, 72 h
[2] = test system: A2780; assay: Growth inhibition of human A2780 cells incubated for 3 days by MTT assay; conditions: A2780, 72 h
[3] = test system: HCT-116; assay: Growth inhibition of human HCT116 cells incubated for 3 days by MTT assay; conditions: HCT-116, 72 h
[4] = test system: BGC-823; assay: Growth inhibition of human BGC823 cells incubated for 3 days by MTT assay; conditions: BGC-823, 72 h
[5] = test system: NCI-H1650; assay: Growth inhibition of human NCI-H1650 cells incubated for 3 days by MTT assay; conditions: NCI-H1650, 72 h
[6] = target: Cyclin-dependent kinase 2/cyclin E1 (Homo sapiens) (UniProt P24864+P24941); assay: Inhibition of CDK2/Cyclin E1 (unknown origin) at 10 uM; assay type: protein-complex assay
[7] = target: CDK9/cyclin T1 (Homo sapiens) (UniProt O60563+P50750); assay: Inhibition of CDK9/Cyclin T1 (unknown origin) at 10 uM; assay type: protein-complex assay
[8] = test system: HepG2; assay: Growth inhibition of human HepG2 cells at 10 uM incubated for 3 days by MTT assay
[9] = test system: A2780; assay: Growth inhibition of human A2780 cells at 10 uM incubated for 3 days by MTT assay
[10] = test system: HCT-116; assay: Growth inhibition of human HCT116 cells at 10 uM incubated for 3 days by MTT assay
[11] = test system: BGC-823; assay: Growth inhibition of human BGC823 cells at 10 uM incubated for 3 days by MTT assay
[12] = test system: NCI-H1650; assay: Growth inhibition of human NCI-H1650 cells at 10 uM incubated for 3 days by MTT assay
[13] = test system: MDA-MB-231; assay: Induction of cell cycle arrest in human MDA-MB-231 cells assessed as increase in accumulation at G2/M phase at 5 times IC50 incubated for 24 hrs by propidium iodide staining based flow cytometry; assay type: functional
In short: (§1)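 MDA-MB-231 cells exposed 24 h. Combretastatin A-4 at 200 nM served as reference for G2/M arrest. Cells were then fixed, stained with propidium iodide, and phase distribution was read on a flow cytometer.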

[14] = organism: Homo sapiens; assay: Induction of microtubule destabilization in human MDA-MB-231 cells at 5 times IC50 incubated for 24 hrs by fluorescent microscopy; assay type: cell-based
In short: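 MDA-MB-231 cells treated 24 h alongside a DMSO control. Cells were fixed and immunostained for α-tubulin and phosphorylated histone H3, with DAPI for DNA. The microtubule network was judged in interphase cells (phospho-H3-negative) by confocal fluorescence microscopy with ×63 or ×40 objectives.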

[15] = test system: MDA-MB-231; assay: Growth inhibition of human MDA-MB-231 cells incubated for 3 days by SRB assay; assay type: functional, cell-based; conditions: MDA-MB-231, 72 h
[16] = test system: MCF7; assay: Growth inhibition of human MCF7 cells incubated for 3 days by SRB assay; assay type: functional, cell-based; conditions: MCF7, 72 h
[17] = test system: A549; assay: Growth inhibition of human A549 cells incubated for 3 days by SRB assay; assay type: functional, cell-based; conditions: A549, 72 h
[18] = test system: KB; assay: Growth inhibition of human KB cells incubated for 3 days by SRB assay; assay type: functional, cell-based; conditions: 72 h
[19] = Growth inhibition of human KBVIN cells incubated for 3 days by SRB assay; assay type: functional, cell-based; conditions: 72 h
[20] = test system: MDA-MB-231; assay: Induction of cell cycle arrest in human MDA-MB-231 cells assessed as increase in accumulation at subG1 phase at 5 times IC50 incubated for 24 hrs by propidium iodide staining based flow cytometry; assay type: functional
In short: as §1

Row | IC50 [1] | IC50 [2] | IC50 [3] | IC50 [4] | IC50 [5] | inhibition [6] | inhibition [7] | IC50 [15] | IC50 [16] | IC50 [17] | IC50 [18] | Compound | growth inhibition (GI) [8] | growth inhibition (GI) [9] | growth inhibition (GI) [10] | growth inhibition (GI) [11] | growth inhibition (GI) [12] | Activity [13] | Activity [14] | IC50 [19] | Activity [20]
1 |  |  |  |  |  | inactive | inactive |  |  |  |  | O=C1Nc2ccc(F)cc2/C1=C\C(=O)c1cnccn1 | inactive | inactive | inactive | inactive | inactive |  |  |  | 
2 |  |  |  |  |  | inactive | inactive |  |  |  |  | O=C1Nc2ccc(F)cc2/C1=C\C(=O)c1cc(Cl)sc1Cl | inactive | inactive | inactive | inactive | inactive |  |  |  | 
3 | 3090 nM | 2370 nM | 1410 nM | 8020 nM | 2730 nM | inactive | inactive |  |  |  |  | O=C1Nc2ccc(F)cc2/C1=C\C(=O)c1cnc2ccc(Cl)nn12 |  |  |  |  |  |  |  |  | 
4 | 5370 nM | 4460 nM |  |  | 7560 nM | inactive | inactive |  |  |  |  | CN1CCN(c2cccc(N/C=C3\C(=O)Nc4ccc(NC(=O)c5ccc[nH]5)cc43)c2)CC1 |  |  | inactive | inactive |  |  |  |  | 
5 | 3440 nM | 1580 nM | 1070 nM | 6120 nM | 3460 nM | inactive | inactive |  |  |  |  | O=C1Nc2ccc(F)cc2/C1=C\C(=O)c1ccc(O)cc1F |  |  |  |  |  |  |  |  | 
6 | 8780 nM | 2750 nM | 1840 nM | 7750 nM | 3220 nM | inactive | inactive |  |  |  |  | O=C1Nc2ccc(F)cc2/C1=C\C(=O)c1cccs1 |  |  |  |  |  |  |  |  | 
7 | 3030 nM | 2030 nM | 2150 nM | 2670 nM | 1630 nM | inactive | inactive | 4430 nM | 4440 nM | 4750 nM | 4400 nM | CN1CCN(c2cccc(N/C=C3\C(=O)Nc4ccc(NC(=O)c5c(F)cccc5F)cc43)c2)CC1 |  |  |  |  |  |  |  | 7860 nM | Active
8 | 1780 nM | 2050 nM | 2010 nM | 3170 nM | 1870 nM | inactive | inactive |  |  |  |  | COc1ccc(C(=O)Nc2ccc3c(c2)/C(=C/Nc2cccc(N4CCN(C)CC4)c2)C(=O)N3)cc1 |  |  |  |  |  |  |  |  | 
9 | 2370 nM | 2140 nM | 2280 nM | 2240 nM | 2170 nM | inactive | inactive |  |  |  |  | CN1CCN(c2cccc(N/C=C3\C(=O)Nc4ccc(NC(=O)c5c(Cl)cccc5Cl)cc43)c2)CC1 |  |  |  |  |  |  |  |  | 

The next lines start with the compound.

Row | Compound | IC50 [1] | IC50 [2] | IC50 [3] | IC50 [4] | IC50 [5] | inhibition [6] | inhibition [7] | IC50 [15] | IC50 [16] | IC50 [17] | IC50 [18] | growth inhibition (GI) [8] | growth inhibition (GI) [9] | growth inhibition (GI) [10] | growth inhibition (GI) [11] | growth inhibition (GI) [12] | Activity [13] | Activity [14] | IC50 [19] | Activity [20]
10 | CC(=O)O[C@H]1C(=O)[C@@]2(C)[C@H]([C@H](OC(=O)c3ccccc3)[C@]3(O)C[C@H](OC(=O)[C@H](O)[C@@H](NC(=O)c4ccccc4)c4ccccc4)C(C)=C1C3(C)C)[C@]1(OC(C)=O)CO[C@@H]1C[C@@H]2O [PACLITAXEL] | 20 nM | 30 nM | 30 nM | 1 nM | 70 nM |  |  |  |  |  |  |  |  |  |  |  |  |  |  | 
11 | CN1CCN(c2cccc(N/C=C3\C(=O)Nc4ccc(NC(=O)c5cccc(F)c5)cc43)c2)CC1 | 6720 nM | 2910 nM | 2740 nM | 8500 nM | 4280 nM | inactive | inactive |  |  |  |  |  |  |  |  |  |  |  |  | 
12 | O=C1Nc2ccc(F)cc2/C1=C\C(=O)c1ccccc1O |  |  |  |  |  | inactive | inactive |  |  |  |  | inactive | inactive | inactive | inactive | inactive |  |  |  | 
13 | O=C1Nc2ccccc2/C1=C1/Nc2ccccc2/C1=N\O |  |  |  |  |  |  |  | 7590 nM | 6810 nM | 5820 nM | 5340 nM | inactive | inactive | inactive | inactive | inactive | Active | inactive | 5170 nM | 
14 | O=C1Nc2ccc([N+](=O)[O-])cc2/C1=C\C(=O)c1ccc(C2CCCCC2)cc1 | 3990 nM | 2090 nM | 2320 nM | 5900 nM | 3860 nM | inactive | inactive |  |  |  |  |  |  |  |  |  |  |  |  | 
15 | CC(C)CC(=O)Nc1ccc2c(c1)/C(=C/Nc1cccc(N3CCN(C)CC3)c1)C(=O)N2 | 5070 nM | 3370 nM | 9410 nM | 6080 nM | 5870 nM | inactive | inactive |  |  |  |  |  |  |  |  |  |  |  |  | 
16 | O=C1Nc2ccc(F)cc2/C1=C\C(=O)c1ccc(C2CCCCC2)cc1 | 2840 nM | 2310 nM | 2520 nM | 4450 nM | 2730 nM | inactive | inactive |  |  |  |  |  |  |  |  |  |  |  |  | 
17 | O=C1Nc2ccc(F)cc2/C1=C\C(=O)c1ccc(-n2ccnc2)cc1 |  |  |  |  |  | inactive | inactive |  |  |  |  | inactive | inactive | inactive | inactive | inactive |  |  |  | 
18 | O=C1Nc2ccc(F)cc2/C1=C\C(=O)c1ccco1 |  |  |  |  |  | inactive | inactive |  |  |  |  | inactive | inactive | inactive | inactive | inactive |  |  |  | 
19 | O=C1Nc2ccc(F)cc2/C1=C\C(=O)c1nccs1 |  |  |  |  |  | inactive | inactive |  |  |  |  | inactive | inactive | inactive | inactive | inactive |  |  |  | 
20 | O=C1Nc2ccc(F)cc2/C1=C\C(=O)c1sccc1Cl | 3100 nM | 2140 nM | 2450 nM | 2660 nM | 3560 nM | inactive | inactive |  |  |  |  |  |  |  |  |  |  |  |  | 
21 | O=C1Nc2ccc(F)cc2/C1=C\C(=O)c1ccc[nH]1 | 3120 nM | 2170 nM | 1380 nM | 6420 nM | 2840 nM | inactive | inactive |  |  |  |  |  |  |  |  |  |  |  |  | 
22 | O=C1Nc2ccc(F)cc2/C1=C\C(=O)c1c[nH]c2ccccc12 | 1860 nM | 2440 nM | 3010 nM | 8990 nM | 6580 nM | inactive | inactive |  |  |  |  |  |  |  |  |  |  |  |  | 
23 | O=C1Nc2ccccc2/C1=C\C(=O)c1c[nH]c2ccccc12 | 2110 nM | 2080 nM | 860 nM | 9440 nM | 1270 nM | inactive | inactive |  |  |  |  |  |  |  |  |  |  |  |  | 
24 | CN1CCC(C(=O)Nc2ccc3c(c2)/C(=C/Nc2cccc(N4CCN(C)CC4)c2)C(=O)N3)CC1 |  |  | 4670 nM |  |  | inactive | inactive |  |  |  |  | inactive | inactive |  | inactive | inactive |  |  |  | 
25 | O=C1Nc2ccc(F)cc2/C1=C\C(=O)c1ccc2c(c1)OCO2 | 2280 nM | 1120 nM | 760 nM | 4090 nM | 1220 nM | inactive | inactive | 5310 nM | > 10000 nM | > 10000 nM | > 10000 nM |  |  |  |  |  | Active | Active | > 10000 nM | 

From ChEMBL document CHEMBL4052679, “Design, synthesis and biological evaluation of novel indolin-2-ones as potent anticancer compounds” (Bioorg Med Chem Lett, 2017)
